Assay outcomes (PubChem BioAssay)
Rpn11 inh: Rpn11 (human) deubiquitinase inhibition; inhibition, % at 20 µM; human 26S proteasome, Ub4-pepOG fluorescence polarization; 20S core pre-blocked with epoxomicin; 360,000 compounds, 0.59% hits; O00487; AID 588493;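 active means inhibition at 20 µM, scaled to each plate's controls, above about 33%, limit read from the data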
Target sequence (O00487 whole entry, looked up): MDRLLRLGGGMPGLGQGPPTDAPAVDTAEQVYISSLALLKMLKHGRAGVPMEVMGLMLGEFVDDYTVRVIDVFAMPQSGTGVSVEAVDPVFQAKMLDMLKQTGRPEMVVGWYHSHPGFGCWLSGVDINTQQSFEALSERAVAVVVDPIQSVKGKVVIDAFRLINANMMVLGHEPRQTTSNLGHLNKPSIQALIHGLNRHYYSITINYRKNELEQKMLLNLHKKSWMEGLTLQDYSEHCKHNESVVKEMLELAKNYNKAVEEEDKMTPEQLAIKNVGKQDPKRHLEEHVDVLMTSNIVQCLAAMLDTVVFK
HNF4A DNA FP: change in binding of human HNF4 alpha to DNA | HNF4a-FITC DNA binding, fluorescence polarization, 1 h | P41235 | 360,000 compounds, 0.3% hits | AID 1224865 | activity change, % at 10 µM; in the data active means activity change above about 30%, passing the limit was not always enough
CSN deneddyl inh: inhibitors of human CSN-mediated cullin deneddylation; Q92905; Purified CSN, SCF-Nedd8-OG deneddylation, fluorescence polarization; inhibition, % at 12.5 µM; 360,000 compounds, 0.38% hits; AID 651999;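 active means pattern-corrected inhibition above about 35%, with an unprinted fluorescence ratio check between 0.5 and 1.5, limit read from the data, passing the limit was not always enough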
Target sequence (Q92905 whole entry, looked up, one chain of several): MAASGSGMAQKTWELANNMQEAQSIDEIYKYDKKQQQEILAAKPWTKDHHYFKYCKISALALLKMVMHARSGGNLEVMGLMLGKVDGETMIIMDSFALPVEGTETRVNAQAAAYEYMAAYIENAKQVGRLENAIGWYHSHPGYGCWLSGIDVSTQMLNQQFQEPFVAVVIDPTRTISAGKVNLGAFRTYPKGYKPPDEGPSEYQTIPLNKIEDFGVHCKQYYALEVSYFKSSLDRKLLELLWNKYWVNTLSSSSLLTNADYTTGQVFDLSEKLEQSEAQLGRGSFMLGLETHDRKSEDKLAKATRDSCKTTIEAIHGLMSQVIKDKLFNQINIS
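Assay system: Purified human Csn5 enzyme expressed in HEK293T cells | Amount: Enzyme 0.24 nM | Measured by: Fluorescence polarization readout | Medium: Tris/NaCl/DTT buffer, pH 7.5 | Compound dosing: One concentration, 12.5 µM, 0.25% DMSO | Times: 90 min incubation of compound, enzyme and substrate at room temperature | Control set: no-enzyme wells high, enzyme-with-substrate wells low | Read-out: % inhibition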
Myeloid diff MLP: myeloid differentiation induction; ER-HoxA9 myeloid progenitors, lysozyme-GFP differentiation, flow cytometry; calls only at 10 µM; 360,000 compounds, 1% hits;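 active means normalized GFP-positive differentiation at or above the plate's own cutoff, the solvent-only control mean plus 3 SD; inconclusive means no clear call, values can overlap the other calls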;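 further: cells exposed to compound for four days before flow analysis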
TPT1 inhibitor: inhibitors of Candida albicans tRNA 2'-phosphotransferase TPT1 | recombinant caTPT1, FP RNA substrate dephosphorylation | inhibition, % at 5 µM | 300,000 compounds, 0.81% hits | AID 1962;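 active means inhibition above the mean of all tested compounds plus 3 SD, set per screening campaign, cut at about 24% in these data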
CSN deneddyl val: Csn5 (human) deneddylation inhibition, single-concentration validation; inhibition, % at 16.6 µM; shares compounds with CSN deneddyl inh; 540 compounds, 62% hits; AID 720654; Csn5 deneddylation of SCF-Nedd8OG, fluorescence polarization, 90 min; in the data active means inhibition above about 50%
MMP2 cntr CSN: MMP-2 (human) inhibition, counter-screen for CSN hits; shares compounds with CSN deneddyl inh; recombinant MMP-2, FRET substrate fluorescence, 60 min; inhibition, % at 16.6 µM; 540 compounds, 33% hits;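 active means corrected plate-normalized z-score of 5 or more, or -5 or less, or inhibition of 15% or more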
Thrombin counter: counter-screen for CSN deneddylation inhibitors: bovine thrombin inhibition. shares compounds with CSN deneddyl inh. AID 720656. inhibition, % at 16.6 µM. bovine thrombin cleavage of Ub4-pepOG, fluorescence polarization. 540 compounds, 49% hits;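 active means inhibition at or above a set limit, with a fluorescence interference ratio between 0.5 and a set maximum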
Each line names hits and unclear results; the compound was inactive in the other large screens (follow-up assays come after a bar, where shown). Sampled rows, rich in hits. Any-hit rate of the full collection: about 2.3%.

O=C(/C=C/Nc1ccc(Nc2ccccc2)cc1)c1cccs1	HNF4A DNA FP 57, CSN deneddyl inh 37 (not shown: Rpn11 inh, TPT1 inhibitor) | CSN deneddyl val 94 | MMP2 cntr CSN inactive | Thrombin counter inactive
CCOC(=O)/C=C(\C)Sc1cc(O)c2ccccc2c1O	CSN deneddyl inh 42 (no result: Myeloid diff MLP, TPT1 inhibitor) | CSN deneddyl val 51 | MMP2 cntr CSN 24 | Thrombin counter inactive
Nc1cccc2c1C(=O)N(C(=O)/C=C/c1ccc(F)cc1)C2=O	CSN deneddyl inh 37 | CSN deneddyl val 69 | MMP2 cntr CSN inactive | Thrombin counter inactive
COc1cc(/C=C2\SC(=S)N(NC(=O)c3cccc(O)c3)C2=O)ccc1O	HNF4A DNA FP 47, CSN deneddyl inh 50 (not shown: Rpn11 inh, TPT1 inhibitor) | CSN deneddyl val 96 | MMP2 cntr CSN inactive | Thrombin counter 40
O=C(O)CCCN1C(=O)/C(=C\C(Cl)=C\c2ccccc2)SC1=S	CSN deneddyl inh 40, Myeloid diff MLP inconclusive (no result: TPT1 inhibitor) | CSN deneddyl val 75 | MMP2 cntr CSN 30 | Thrombin counter inactive
Cc1cc(/C=c2\sc3nc4ccccc4n3c2=O)c(C)n1-c1ccc(C(=O)O)cc1	CSN deneddyl inh 35 (no result: TPT1 inhibitor) | CSN deneddyl val inactive | MMP2 cntr CSN inactive | Thrombin counter 27
CCCNC(=O)C1(C)CCCN(C(=O)c2cccc(C(F)(F)F)c2)C1 (stereo not drawn)	none (no result: TPT1 inhibitor)
Clc1ccc2c(N/N=C/c3ccccc3Br)ccnc2c1	Myeloid diff MLP inconclusive
Cc1cc(C)c(NS(=O)(=O)c2ccc3c(c2)oc(=O)n3C)c(C)c1	none (no result: TPT1 inhibitor)
Cc1ccc(C(O)c2ncc(-c3ccccc3C(F)(F)F)[nH]2)cc1F (stereo not drawn)	none (no result: TPT1 inhibitor)
COc1cc(/C=C/C=C2/CC/C(=C/C=C/c3ccc(O)c(OC)c3)C2=O)ccc1O	CSN deneddyl inh 115 (not shown: Rpn11 inh, Myeloid diff MLP, TPT1 inhibitor) | CSN deneddyl val inactive | MMP2 cntr CSN -41 | Thrombin counter 52
COc1cc(OC)c(OC)cc1/C=C1\CCC/C(=C\c2cc(OC)c(OC)cc2OC)C1=O	HNF4A DNA FP 54, CSN deneddyl inh 37 (not shown: Rpn11 inh, TPT1 inhibitor) | CSN deneddyl val 66 | MMP2 cntr CSN inactive | Thrombin counter 43
O=C1NN(c2ccccc2)C(=O)/C1=C/c1ccc(-c2ccc(C(=O)O)cc2)o1	CSN deneddyl inh 35 | CSN deneddyl val 60 | MMP2 cntr CSN inactive | Thrombin counter inactive
Nc1cc2c3ccccc3ccc2c2ccccc12	CSN deneddyl inh 46 (no result: TPT1 inhibitor) | CSN deneddyl val 82 | MMP2 cntr CSN inactive | Thrombin counter inactive
CCNc1ncnc2c1cnn2C1CCCO1 (stereo not drawn)	none (no result: TPT1 inhibitor)
NCc1cc2c3c(c1)CCCN3CCC2	CSN deneddyl inh 63 | CSN deneddyl val 88 | MMP2 cntr CSN inactive | Thrombin counter inactive
COc1ccc(O)cc1CN1CCN(c2ncc(Cc3ccccc3)cn2)CC1	none (no result: Rpn11 inh, TPT1 inhibitor)
COc1ccc(S(=O)(=O)NC(=O)C2(C)CCN2C(=O)Cc2cc(C)cc(C)c2)cc1OC (stereo not drawn)	none (no result: TPT1 inhibitor)
COc1ccc(S(=O)(=O)N2CCC(C(=O)NCCc3ccccc3)CC2)cc1	none
Cc1cc(N)c2cc(NC(=O)/C=C/c3ccccc3Cl)ccc2n1	Rpn11 inh 136, HNF4A DNA FP 37, CSN deneddyl inh 108 | CSN deneddyl val inactive | MMP2 cntr CSN 54 | Thrombin counter inactive
C/C(=N\NC(=O)c1cc(-c2cccc([N+](=O)[O-])c2)n[nH]1)c1ccccc1O	CSN deneddyl inh 40 | MMP2 cntr CSN inactive | Thrombin counter inactive
CC(=O)OC[C@]12CC[C@H]3[C@@](C)(CC[C@H]4C(C)(C)CCC[C@]34C)[C@@H]1CC(C1=CC(=O)OC1O)O2 (stereo partly drawn)	Rpn11 inh 58, CSN deneddyl inh 35 (no result: TPT1 inhibitor) | CSN deneddyl val inactive | MMP2 cntr CSN inactive | Thrombin counter inactive
CCCCN(C)C(=O)c1ccc(Nc2nc(C(N)Cc3ccc(C(F)(F)F)cc3)cs2)nc1 (stereo not drawn)	none (no result: TPT1 inhibitor)
COC(=O)[C@]12CCCCC=C1N(CCc1ccc(OC)c(OC)c1)C(=O)[C@H](CC(=O)NCC1CCCCC1)C2	none (no result: Rpn11 inh, TPT1 inhibitor)
Cc1ccc(N/C(N)=N/c2nc(C)cc(C)n2)cc1	none
CN(C)c1ccc2nc3ccc(=O)cc-3sc2c1	CSN deneddyl inh 55 (no result: TPT1 inhibitor) | CSN deneddyl val 104 | MMP2 cntr CSN 26 | Thrombin counter inactive
CCOC(=O)/C(=C\c1ccc(N2CCC(c3ccccc3)=N2)cc1)C(C)=O	CSN deneddyl inh 38 (not shown: Rpn11 inh, TPT1 inhibitor) | CSN deneddyl val 20 | MMP2 cntr CSN -58 | Thrombin counter 28
OC[C@@H]1CN(Cc2cccc(C(F)(F)F)c2)C[C@H](n2cnc3c(NCc4ccco4)ncnc32)O1	none (no result: TPT1 inhibitor)
COc1ccc(NS(=O)(=O)c2cc(N=Nc3c(O)[nH]c(=O)[nH]c3=O)ccc2OC)cc1Br	none (no result: TPT1 inhibitor)
Cc1nc(CC(=O)N/N=C/c2ccc(OCC(=O)O)cc2)cs1	none
COC(=O)[C@]12CCCCC=C1N(Cc1ccc3c(c1)OCO3)C(=O)[C@H](CC(=O)NCC13CC4CC(CC(C4)C1)C3)C2	none (no result: Rpn11 inh, TPT1 inhibitor)
Fc1cccc(Cc2c(-c3ccco3)nc3c4ccccc4ccn23)c1	CSN deneddyl inh 49 (no result: TPT1 inhibitor) | CSN deneddyl val 69 | MMP2 cntr CSN inactive | Thrombin counter 20
C#CCOCCOCCOCCNc1nc(N2CCOCC2)nc(N2CCN(C(=O)CCCCCCCCCCNC(=O)[C@H](CO)n3cc(CCCCCN)nn3)CC2)n1	none
O=C(CSc1nnc(-c2ccco2)c(-c2ccco2)n1)c1ccccc1	CSN deneddyl inh 37 | CSN deneddyl val 98 | MMP2 cntr CSN inactive | Thrombin counter inactive
O=C(O)COc1ccc(/C=N/NC(=O)c2ccc(-c3csc(Nc4ccc(Cl)cc4)n3)cc2)cc1	Rpn11 inh 70, CSN deneddyl inh 93 (no result: TPT1 inhibitor) | CSN deneddyl val 98 | MMP2 cntr CSN 16 | Thrombin counter inactive
Cc1ccccc1NC(=O)CN1C(=O)S/C(=C\c2ccc(-c3cc(C(=O)O)ccc3C)o2)C1=O	CSN deneddyl inh 71 (no result: TPT1 inhibitor) | MMP2 cntr CSN inactive | Thrombin counter inactive
Cc1c(C(=O)C(=O)N2CCN(Cc3ccc4c(c3)OCO4)CC2)c2ccccc2n1C	none
N#Cc1cc2c(=O)n3ccccc3nc2n(Cc2cccnc2)c1=O	none
S=C(Nc1ccc(Cl)cc1)c1nc2ccccc2s1	none
O=C1NC(=S)S/C1=C/c1ccc(N2CCOCC2)o1	CSN deneddyl inh 118, Myeloid diff MLP active (not shown: Rpn11 inh) | CSN deneddyl val 100 | MMP2 cntr CSN -25 | Thrombin counter inactive
Cc1ccc(N=C2NC(=O)/C(=C/C=C/c3ccco3)S2)cc1	CSN deneddyl inh 49 | CSN deneddyl val 93 | MMP2 cntr CSN 17 | Thrombin counter inactive
CCCCCCCCN1CC(Cc2cc3ccccc3c3ccccc23)N(c2ccccc2)c2ccccc2C1=O (stereo not drawn)	none (no result: Rpn11 inh, TPT1 inhibitor)
COc1cc(/C=C2\SC(=Nc3ccc(Cl)c(C(=O)O)c3)NC2=O)c(Br)c(Br)c1O	HNF4A DNA FP 76, CSN deneddyl inh 198 (not shown: Rpn11 inh, TPT1 inhibitor) | CSN deneddyl val inactive | MMP2 cntr CSN -101 | Thrombin counter inactive
